In ChEMBL document CHEMBL3259746, “Identification of [1,2,3]triazolo[4,5-d]pyrimidin-7(6H)-ones as novel inhibitors of Chikungunya virus replication” (J Med Chem, 2014):

Experiments:
[1] = Cytotoxicity against non-infected African green monkey Vero cells after 7 days by MTS/PMS method; format: cell-based; conditions: chlorocebus sabaeus
Chikungunya virus [2] = assay: Antiviral activity against Chikungunya virus Indian Ocean strain 899 infected in African green monkey Vero cells assessed as inhibition of virus-induced cytopathic effect after 7 days by MTS/PMS method; format: functional, cell-based; conditions: Indian Ocean strain 899, Vero, 168 h
Chikungunya virus [3] = assay: Antiviral activity against Chikungunya virus LR2006-OPY1 infected in African green monkey Vero E6 cells assessed as reduction in virus yield after 2 days by real time RT-PCR analysis; format: functional, cell-based; conditions: 48 h
Chikungunya virus [4] = assay: Antiviral activity against Chikungunya virus St. Martin infected in African green monkey Vero E6 cells assessed as reduction in virus yield after 2 days by real time RT-PCR analysis; format: functional, cell-based; conditions: 48 h
Chikungunya virus [5] = assay: Antiviral activity against Chikungunya virus Venturini infected in African green monkey Vero E6 cells assessed as reduction in virus yield after 2 days by real time RT-PCR analysis; format: functional, cell-based; conditions: 48 h
[6] = Cytotoxicity against non-infected African green monkey Vero E6 cells up to 300 uM after 2 days; format: cell-based; conditions: chlorocebus sabaeus, 48 h
Method in brief: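 Uninfected Vero E6 cells were tested up to 300 μM under the same settings as the 2-day virus-yield assay: 5 × 10⁴ cells/well, 2.5% FCS medium, and 2-fold dilutions in triplicate.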

Semliki Forest virus = assay: Antiviral activity against Semliki forest virus Vietnam infected in African green monkey Vero E6 cells assessed as reduction in virus yield after 2 days by real time RT-PCR analysis; format: functional, organism-based; conditions: 48 h
Chikungunya virus [7] = assay: Antiviral activity against Chikungunya virus Congo 95 infected in African green monkey Vero E6 cells assessed as reduction in virus yield after 2 days by real time RT-PCR analysis; format: functional, cell-based; conditions: Congo 95, Vero, 48 h
Sindbis virus = assay: Antiviral activity against Sindbis virus HRsp infected in African green monkey Vero E6 cells assessed as reduction in virus yield after 2 days by real time RT-PCR analysis; format: functional, organism-based; conditions: 48 h
[8] = Selectivity index, ratio of CC50 for African green monkey Vero cells to EC50 for Chikungunya virus Indian Ocean strain 899 infected in African green monkey Vero cells; format: toxicity, cell-based; conditions: read-out: Ratio CC50/EC50

Compound	CC50 at 168 h [1] [µM]	EC50 (Chikungunya virus [2]) [µM]	EC90 (Chikungunya virus [2]) [µM]	also measured
CC(=O)c1cccc(-n2nnc3c(=O)n(C)c(C)nc32)c1	> 706	> 441	> 441	–
CC(=O)c1cccc(-n2nnc3c(=O)[nH]c(C)nc32)c1	> 743	19	38	EC50 (Chikungunya virus [3]): 25 µM; EC50 (Chikungunya virus [4]): 24 µM; EC50 (Chikungunya virus [5]): 26 µM; Activity [6]: Non-toxic; EC50 (Semliki Forest virus): > 464 µM; EC50 (Chikungunya virus [7]): 6.4 µM; EC50 (Sindbis virus): > 464 µM
CC(=O)c1cccc(-n2nnc3c(N)nc(C)nc32)c1	> 746	225	309	–
CNc1nc(C)nc2c1nnn2-c1cccc(C(C)=O)c1	514	> 443	> 443	–
COc1nc(C)nc2c1nnn2-c1cccc(C(C)=O)c1	495	> 441	> 441	–
CC(=O)c1cccc(-n2cnc3c(=O)[nH]c(C)nc32)c1	491	127	161	–
CC(=O)c1cccc(-n2c(C)nc3c(=O)[nH]c(C)nc32)c1	> 703	> 440	> 440	–
COc1ccccc1-n1nnc2c(=O)[nH]c(C)nc21	> 777	348	460	–
COc1cccc(-n2nnc3c(=O)[nH]c(C)nc32)c1	> 777	28	179	–
Cc1nc2c(nnn2-c2cccc(Cl)c2)c(=O)[nH]1	> 764	32	235	–
Cc1nc2c(nnn2-c2cccc(C(=O)c3ccccc3)c2)c(=O)[nH]1	> 604	23	47	–
Cc1nc2c(nnn2-c2cccc(OC(C)C)c2)c(=O)[nH]1	> 704	12	156	–
CC(=O)Nc1cccc(-n2nnc3c(=O)[nH]c(C)nc32)c1	206	318	425	–
Cc1nc2c(nnn2-c2cccc(N(C)C)c2)c(=O)[nH]1	538	> 370	> 370	–
Cc1nc2c(nnn2-c2cccc(C#N)c2)c(=O)[nH]1	> 793	131	187	–
CC(=O)c1cccc(-n2nnc3c(=O)[nH]cnc32)c1	> 784	> 490	> 490	–

Compound	CC50 at 168 h [1] [µM]	EC50 (Chikungunya virus [2]) [µM]	EC90 (Chikungunya virus [2]) [µM]	also measured
CC(=O)c1ccc(-n2nnc3c(=O)[nH]c(C)nc32)cc1	> 743	326	> 743	–
CCCOc1ccc(-n2nnc3c(=O)[nH]c(C)nc32)cc1	594	169	> 701	–
Cc1nc2c(nnn2-c2ccc3c(c2)OCO3)c(=O)[nH]1	> 737	> 461	> 461	–
CCOC(=O)c1cccc(-n2nnc3c(=O)[nH]c(C)nc32)c1	322	202	331	–
Cc1nc2c(nnn2-c2cccc(C(=O)O)c2)c(=O)[nH]1	> 638	> 399	> 399	–
CC(C)Oc1cccc(-n2nnc3c(=O)[nH]c(C(F)(F)F)nc32)c1	104	68	> 147	–
CCc1nc2c(nnn2-c2cccc(OC(C)C)c2)c(=O)[nH]1	> 668	3	18	EC50 (Chikungunya virus [3]): 2.6 µM; EC50 (Chikungunya virus [4]): 2.9 µM; EC50 (Chikungunya virus [5]): 1.4 µM; Activity [6]: Non-toxic; selectivity ratio [8]: > 222; EC50 (Semliki Forest virus): 219 µM; EC50 (Chikungunya virus [7]): 0.75 µM; EC50 (Sindbis virus): 69 µM
CC(C)Oc1cccc(-n2nnc3c(=O)[nH]c(CC#N)nc32)c1	215	115	137	–
CCCc1nc2c(nnn2-c2cccc(OC(C)C)c2)c(=O)[nH]1	> 638	> 399	> 399	–
CC(C)Oc1cccc(-n2nnc3c(=O)[nH]c(C(C)C)nc32)c1	> 638	280	> 638	–
CC(C)Oc1cccc(-n2nnc3c(=O)[nH]c(-c4ccccc4)nc32)c1	277	204	> 360	–
CC(C)Oc1cccc(-n2nnc3c(=O)[nH]c(-c4ccncc4)nc32)c1	82	75	> 144	–
CC(C)Oc1cccc(-n2nnc3c(=O)[nH]c(=O)[nH]c32)c1	> 696	> 435	> 435	–
Cc1nc2c(nnn2Cc2cccc(OC(C)C)c2)c(=O)[nH]1	> 872	167	232	–
CC(=O)c1cccc(-n2nnc3c(Cl)nc(C)nc32)c1	> 174	> 174	> 174	–
CCN(CC)CCCC(C)Nc1ccnc2cc(Cl)ccc12 (centres undefined) [CHLOROQUINE]	–	–	21	–
